What all share (format): cell-based, human
The subject of one assay is MDA-MB-231. The experiment in a line: MTT cytotoxicity assay, MDA-MB-231. In short, it runs like this:
(§1)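 Cells grown in DMEM with 10 % FBS and 1 % antibiotics (100 U/ml penicillin), seeded at 1.0 × 10^4 cells/well and left 24 h at 37 °C, 5 % CO2. Medium replaced; test compound at 5, 10, 25 and 50 μM for 48 h. MTT (5 mg/mL solution) added for 4 h; formazan dissolved in DMSO; A570 read. Triplicates. % viability versus untreated cells; IC50 from dose–response analysis.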

In another assay the test system is MCF-7. As to the kind of experiment: MTT cytotoxicity assay, MCF-7. In short, it runs like this: as §1
For a further assay, the system named is MCF-10A. As to the kind of experiment: MTT cytotoxicity assay, normal breast cell line MCF-10A. As to conditions: 48 h, read-out: IC50 Values MCF-10A. In short, it runs like this: as §1
The mark [1] stands for this setting: Homo sapiens, MDA-MB-231, 48 h, read-out: IC50 Values MDA-MB-231, MTT, 48 h, ±SD.
The mark [2] stands for this setting: Homo sapiens, MCF7, 48 h, read-out: IC50 Values MCF-7, MTT, 48 h, ±SD.

Read-outs that look alike come from different tables or passages of the source. A value given as a limit tells only on which side of the number the result lay.

Turning to `Cc1ccccc1Nc1ncccc1N` [compound 6, N^2-o-tolylpyridine-2,3-diamine], the IC50 is 108 ± 0.2 µM with MDA-MB-231 (setting [1]); 112 ± 0.2 µM with MCF-7 (setting [2]); over 100 µM with MCF-10A (Homo sapiens, MCF-10A).
For `CCN(CC)c1ccc(C=Nc2cccnc2NCc2ccccc2)c(O)c1` [H2L^4, 2-((2-(benzylamino)pyridin-3-ylimino)methyl) −5-(diethylamino)phenol], in that order: 81.1 ± 0.2 µM, 104.6 ± 0.2 µM and over 100 µM.
Consider `Cc1ccccc1Nc1ncccc1[N+](=O)[O-]` [compound 3, 3-nitro-N-o-tolylpyridin-2-amine], for which the concentration for half-maximal inhibition (IC50) with MDA-MB-231 (setting [1]) was 112 ± 0.41 µM; in the assay with MCF-7 (setting [2]) it was 120 ± 0.3 µM; with MCF-10A (Homo sapiens, MCF-10A) it was over 100 µM.
For `Oc1ccccc1C=Nc1cccnc1NCc1ccccc1` [H2L^1, 2-((2-(benzylamino)pyridin-3-ylimino)methyl)phenol], the concentration for half-maximal inhibition (IC50) in the assay on MDA-MB-231 (setting [1]) is 75 ± 0.2 µM; with MCF-7 (setting [2]), 70.9 ± 0.4 µM; in the assay on MCF-10A (Homo sapiens, MCF-10A), over 100 µM.
For the compound `O=[N+]([O-])c1cccnc1NC1CCCCC1` [compound 2, N-cyclohexyl-3-nitropyridin-2-amine], the IC50 was 110.2 ± 0.3 µM in the assay with MDA-MB-231 (setting [1]); 118 ± 0.3 µM in the assay on MCF-7 (setting [2]); over 100 µM in the assay on MCF-10A (Homo sapiens, MCF-10A).
As to `Oc1ccc(Br)cc1C=Nc1cccnc1NC1CCCCC1` [H2L^5, 4-bromo-2-((2-(cyclohexylamino)pyridin-3-ylimino)methyl)phenol], the half-inhibitory concentration (IC50) with MDA-MB-231 (setting [1]) is 82.2 ± 0.6 µM; with MCF-7 (setting [2]) it was 88.81 ± 0.81 µM; in the assay on MCF-10A (Homo sapiens, MCF-10A), over 100 µM.
In the case of `Cc1ccccc1Nc1ncccc1N=Cc1cc(Br)ccc1O` [H2L^7, 2-((2-(o-toluidino)pyridin-3-ylimino)methyl)-4-bromophenol], the IC50 is 85.1 ± 0.4 µM with MDA-MB-231 (setting [1]); 88.3 ± 0.51 µM in the assay with MCF-7 (setting [2]); over 100 µM with MCF-10A (Homo sapiens, MCF-10A).
Take `Oc1ccc2ccccc2c1C=Nc1cccnc1NCc1ccccc1` [H2L^3, 1-((2-(benzylamino)pyridin-3-ylimino)methyl)naphthalen-2-ol]: the half-maximal inhibitory concentration (IC50) was 87.01 ± 0.3 µM with MDA-MB-231 (setting [1]); 112.4 ± 0.6 µM with MCF-7 (setting [2]); over 100 µM in the assay on MCF-10A (Homo sapiens, MCF-10A).
For `CCN(CC)c1ccc(C=Nc2cccnc2NC2CCCCC2)c(O)c1` [H2L^6, 2-((2-(cyclohexylamino)pyridin-3-ylimino)methyl)-5-(diethylamino)phenol], in that order: 96 ± 0.4 µM, 99.6 ± 0.41 µM and over 100 µM.
Consider `N.N.[Cl][Pt][Cl]` [Cisplatin, reference compound], for which the 50% inhibitory concentration (IC50) in the assay on MDA-MB-231 (read-out: IC50 Values MDA-MB-231, MTT, 48 h, ±SD) was 27 ± 0.8 µM; with MCF-7 (read-out: IC50 Values MCF-7, MTT, 48 h, ±SD), 24.1 ± 0.8 µM; in the assay on MCF-10A (MTT, normal breast cell line, ±SD), 64.6 ± 0.5 µM.
With `Nc1cccnc1NC1CCCCC1` [compound 5, N^2-cyclohexylpyridine-2,3-diamine], the IC50 was 109 ± 0.8 µM with MDA-MB-231 (setting [1]); 112 ± 0.41 µM with MCF-7 (setting [2]); over 100 µM with MCF-10A (Homo sapiens, MCF-10A).
For `Oc1ccc(Br)cc1C=Nc1cccnc1NCc1ccccc1` [H2L^2, 2-((2-(benzylamino)pyridin-3-ylimino)methyl)-4-bromophenol], in that order: 81.6 ± 0.6 µM, 81.6 ± 0.6 µM and over 100 µM.
For `CCN(CC)c1ccc(C=Nc2cccnc2Nc2ccccc2C)c(O)c1` [H2L^8, 2-((2-(o-toluidino)pyridin-3-ylimino)methyl)-5-(diethylamino)phenol], the IC50 with MDA-MB-231 (setting [1]) is 83.6 ± 0.3 µM; with MCF-7 (setting [2]), 88.3 ± 0.3 µM; with MCF-10A (Homo sapiens, MCF-10A), over 100 µM.
Turning to `Nc1cccnc1NCc1ccccc1` [compound 4, N^2-benzylpyridine-2,3-diamine], the half-maximal inhibitory concentration (IC50) in the assay with MDA-MB-231 (setting [1]) is 108 ± 0.2 µM; with MCF-7 (setting [2]) it was 109 ± 0.6 µM; in the assay on MCF-10A (Homo sapiens, MCF-10A), over 100 µM.
With `O=[N+]([O-])c1cccnc1NCc1ccccc1` [compound 1, N-benzyl-3-nitropyridin-2-amine], the 50% inhibitory concentration (IC50) was 110 ± 0.4 µM with MDA-MB-231 (setting [1]); 122 ± 0.8 µM in the assay on MCF-7 (setting [2]); over 100 µM in the assay on MCF-10A (Homo sapiens, MCF-10A).

Values taken from article PMC10764271 (Saudi Pharmaceutical Journal : SPJ, 2023).
